MrgX1 PAM: allosterically activates human MrgX1 receptor signaling. AID 588675. MrgX1-HEK293, Fluo-4 calcium flux, FDSS; stronger effect = higher value. B-score at 10 µM. hit rate 0.63% among 310,000;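 active = plate-corrected calcium response at least 3 library SD above typical, normal starting fluorescence, not activating the receptor alone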;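 note: compound read alongside a low EC10 to EC30 dose of BAM8-22 agonist; peak minus trough fluorescence over baseline measured at the second addition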
Target sequence (Q96LB2 whole entry, looked up): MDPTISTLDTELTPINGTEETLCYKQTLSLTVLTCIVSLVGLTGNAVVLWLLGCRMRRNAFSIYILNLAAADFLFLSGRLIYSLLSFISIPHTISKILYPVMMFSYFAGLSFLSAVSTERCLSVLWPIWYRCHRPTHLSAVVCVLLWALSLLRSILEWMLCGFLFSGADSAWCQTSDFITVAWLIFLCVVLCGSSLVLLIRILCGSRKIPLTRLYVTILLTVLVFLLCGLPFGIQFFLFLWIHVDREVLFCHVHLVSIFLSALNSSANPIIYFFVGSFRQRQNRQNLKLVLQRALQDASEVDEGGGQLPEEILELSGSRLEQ
RGS4 block: human RGS4 inhibition; HEK293 M3R/RGS4 inducible, Fluo-4 calcium flux; stronger effect = higher value; triggered by carbachol at its EC20; hit rate 0.45% among 310,000; P49798; B-score at 10 µM;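 active = B-score, a plate-corrected calcium signal, over three deviations above library mean, with baseline fluorescence within five deviations of library mean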;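 note: RGS4 expression induced by doxycycline in cells with stable M3 receptor; B-score is computed from the integrated fluorescence ratio over baseline after carbachol; higher B-score means a larger calcium signal and so more RGS4 inhibition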
Target sequence (P49798 whole entry, looked up): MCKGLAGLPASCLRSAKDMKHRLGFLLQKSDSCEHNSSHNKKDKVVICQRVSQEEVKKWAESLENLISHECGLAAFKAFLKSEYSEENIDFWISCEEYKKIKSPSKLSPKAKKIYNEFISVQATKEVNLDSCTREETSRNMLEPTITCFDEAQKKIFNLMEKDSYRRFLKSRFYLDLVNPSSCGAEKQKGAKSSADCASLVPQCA
RGS4 act: RGS4 potentiation or activation. HEK293 M3R/inducible RGS4, carbachol calcium flux Fluo4; stronger effect = lower value. AID 463111. hit rate 0.92% among 310,000. B-score at 10 µM;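 active = B-score of the integrated calcium signal more than 4 SD below the library mean, with starting fluorescence not abnormally high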;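 note: negative B-score means reduced calcium response which marks RGS4 activation or potentiation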
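Assay system: HEK293 FlpIn-TREx cells, stable M3R, doxycycline-inducible RGS4 / Probe or stimulus: carbachol, ECmax concentration / Times: overnight RGS4 induction, 30 min dye load 37 °C, 20 min compound RT / Signal: kinetic calcium fluorescence imaging with Fluo4-AM dye, 2 µM / Measure: Agonist-evoked peak-minus-minimum fluorescence over baseline, integrated ratio, B score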
MrgX1 ag: agonists of human MrgX1 receptor; Q96LB2; MrgX1-HEK293 cells, Fluo-4 calcium fluorescence, agonist mode; stronger effect = higher value; B-score at 10 µM; hit rate 0.44% among 310,000; AID 588627;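 active = calcium response B-score plate-corrected fluorescence ratio at least 3 library SD, with starting fluorescence B-score inside 5 SD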
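Material: MrgX1-expressing HEK293 cells; input: 15,000 cells per well; doses: test compound given as first of three sequential additions; schedule: overnight plating before 1 h dye loading; technique: Fluo-4 NW calcium-flux fluorescence, kinetic read; evaluation: baseline-normalised fluorescence change ratio, B-scored; control set: plate-wise positive and negative controls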
MrgX1 antagonist: antagonists of human MrgX1 receptor | Q96LB2 | MRGX1-HEK293 calcium flux, Fluo-4, BAM8-22 antagonism; stronger effect = lower value | B-score at 10 µM | hit rate 1.3% among 310,000 | AID 588676;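 active = calcium-response B-score plate-corrected more than 3 library SD below zero, starting fluorescence within 5 deviations, no agonist response on first addition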;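 note: peak minus trough fluorescence over baseline after final BAM8-22 challenge near maximal dose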
MrgX1 allo conf: human MrgX1 positive allosteric modulation, re-confirmation; hit rate 13% among 1,200; MrgX1-HEK293, Fluo-4 calcium fluorescence, FDSS; shares compounds with MrgX1 PAM; activation (ratio percentage), % at 10 µM;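 active = ratio at least 3 SD above the weak peptide control, stable starting fluorescence, no direct agonism earlier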;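 note: compound followed by low BAM8-22 agonist challenge near EC20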
MrgX1 antag conf: reconfirmed antagonist of human MrgX1 receptor signaling; MrgX1-HEK293, BAM8-22 calcium flux, Fluo-4; stronger effect = lower value; hit rate 19% among 2,300; remaining BAM8-22 calcium response % of control (stronger effect = lower value), % at 10 µM; shares compounds with MrgX1 antagonist;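 active = remaining agonist calcium response no higher than 100% minus 3 SD of agonist-only control wells, with starting fluorescence near control levels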;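 note: agonist BAM8-22 given at a near maximal EC90 to ECmax level; peak minus minimum fluorescence divided by baseline after agonist addition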
HEK293 Ca flux: activity in parental HEK293 cells lacking MrgX1; shares compounds with MrgX1 antagonist; Fluo-4 calcium fluorescence, FDSS; fluorescence ratio F(max-min)/F0 at 10 µM; hit rate 2% among 4,000; AID 624111;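 active = duplicate-averaged calcium fluorescence ratio at least three times the standard deviation of buffer wells, a nonspecific response in parental cells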
HEK293 Ca counter: activity in parental HEK293 cells without MrgX1 | shares compounds with MrgX1 antagonist | parental HEK293 calcium flux, Fluo-4 fluorescence ratio; stronger effect = higher value | fluorescence ratio F(max-min)/F0 at 10 µM | hit rate 0.4% among 4,000 | AID 624114;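 active = calcium fluorescence ratio, averaged over duplicates, at least 3 SD of the buffer-well ratio, meaning a nonspecific response in receptor-free cells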;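 note: untransfected parental HEK293 lacking MrgX1 used as counterscreen for MrgX1 allosteric activators; fluorescence change taken during the second addition on a kinetic imager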
HEK293 Ca cntr2: activity in parental HEK293 cells lacking MrgX1 receptor; shares compounds with MrgX1 antagonist; Fluo-4 calcium fluorescence (FDSS); stronger effect = higher value; fluorescence ratio F(max-min)/F0 at 10 µM; hit rate 8.7% among 4,000;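 active = calcium fluorescence ratio at least three times the spread of buffer wells, meaning a non-specific response in parental cells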
Large screens that a line does not name were inactive (follow-up assays come after a bar, where shown); ! = repeats disagree. Shown are actives, neighbours in structure and some others; about 3.5% of the full set was active somewhere.

C=CCN1CCc2cccc3c2[C@H]1Cc1ccc(O)c(O)c1-3	MrgX1 PAM 8.14 | MrgX1 allo conf inactive | HEK293 Ca flux inactive | HEK293 Ca counter inactive | HEK293 Ca cntr2 inactive
CCN1C(=O)C(=Cc2ccc(C)s2)C(=O)N(CC)C1=S	none
Cc1c(C=O)c2ccccc2n1Cc1ccccc1F	MrgX1 antagonist -11.1 | MrgX1 antag conf inactive | HEK293 Ca flux inactive | HEK293 Ca counter inactive | HEK293 Ca cntr2 inactive
CCOC(=O)C1(CCc2ccccc2)CCN(C2CCSCC2)CC1	none
Cc1nc(SCc2c(Cl)cccc2Cl)nc(OC(=O)N(C)C)c1C	none
CCN1C[C@]2(CO)CC[C@H](OC)[C@@]34C5C[C@H]6[C@H](OC)C5[C@](O)(C[C@H]6OC)[C@@](O)(C(OC)C23)[C@@H]14 (some centres not stated)	MrgX1 antagonist -4.64 | MrgX1 antag conf inactive | HEK293 Ca flux inactive | HEK293 Ca counter inactive | HEK293 Ca cntr2 inactive
ClC1C(Cl)C(Cl)C(Cl)C(Cl)C1Cl (configuration not stated)	MrgX1 antagonist -6.9! (no result: RGS4 block, RGS4 act) | MrgX1 antag conf inactive | HEK293 Ca flux inactive | HEK293 Ca counter inactive | HEK293 Ca cntr2 inactive
CC(C)(C)c1ccc(O)c(CN2CCN(c3ccccc3)CC2)c1	MrgX1 antagonist -9.33 | MrgX1 antag conf inactive | HEK293 Ca flux inactive | HEK293 Ca counter inactive | HEK293 Ca cntr2 inactive
FC(F)(F)c1cccc(-n2nnnc2C2(N3CCOCC3)CCCCC2)c1	MrgX1 antagonist -5.13 | MrgX1 antag conf inactive | HEK293 Ca flux inactive | HEK293 Ca counter inactive | HEK293 Ca cntr2 inactive
O=C1NC(=O)N(c2ccccc2)C(=O)/C1=C\c1ccc([N+](=O)[O-])s1	none
O=P(Nc1ccccc1)(Oc1ccccc1)Oc1ccccc1	none
CCn1cc(C(=O)N2CCC3(CC2)OCCO3)c(=O)c2cc(S(=O)(=O)N3CCCC3)ccc21	none
O=c1[nH]c(=O)n(CCC2=CCCCC2)c(O)c1/C=N/Nc1ccccc1	none
Cc1c(C(=O)N2CCC3(CC2)OCCO3)oc2ccc(S(=O)(=O)N3CCOCC3)cc12	MrgX1 antagonist -4.53 | MrgX1 antag conf inactive | HEK293 Ca flux inactive | HEK293 Ca counter inactive | HEK293 Ca cntr2 inactive
C[CH2][Hg][S]c1ccccc1C(=O)O	MrgX1 PAM 6.51 (no result: RGS4 block, RGS4 act) | MrgX1 allo conf inactive | HEK293 Ca flux inactive | HEK293 Ca counter inactive | HEK293 Ca cntr2 inactive
Cc1sc2ncnc(N3CCC(C(=O)Nc4ccc(C#N)c(Cl)c4)CC3)c2c1C	MrgX1 antagonist -5.84 | MrgX1 antag conf inactive | HEK293 Ca flux inactive | HEK293 Ca counter inactive | HEK293 Ca cntr2 inactive
CCOc1ccc(-c2cc(C)[n+](CCc3ccc(OC)c(OC)c3)c(-c3ccc(OCC)cc3)c2)cc1	RGS4 act -9.93, MrgX1 antagonist -13 | MrgX1 antag conf 69.8% | HEK293 Ca flux inactive | HEK293 Ca counter inactive | HEK293 Ca cntr2 inactive
NC(CC(=O)O)C1CCCCC1 (configuration not stated)	MrgX1 antagonist -7.05 | MrgX1 antag conf inactive | HEK293 Ca flux inactive | HEK293 Ca counter inactive | HEK293 Ca cntr2 inactive
CCOC(=O)C(O)(c1ccc(NC(=S)NC(=O)c2ccc(Cl)cc2Cl)c(C)c1)C(F)(F)F (configuration not stated)	MrgX1 antagonist -4.72 | MrgX1 antag conf inactive | HEK293 Ca flux inactive | HEK293 Ca counter inactive | HEK293 Ca cntr2 inactive
COc1ccc2c(c1)/C(=C/c1cnc[nH]1)C(=O)N2	none
